# KDM4C inh: blocks human GASC-1 (KDM4C) demethylase activity | Q9H3R0 | AID 720574 | GST-KDM4C 2-372, H3K9me3 peptide, LANCE TR-FRET | actives 0.15% (n = 96,000) | inhibition, % at 12.5 µM;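 active = mean replicate inhibition above about 25%, with at least 55% of replicates also reaching it, limit read from the data, passing the limit was not always enough; inconclusive = only one of those two conditions met; inactive = neither condition met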
# Target sequence (Q9H3R0 2-372 limits assumed): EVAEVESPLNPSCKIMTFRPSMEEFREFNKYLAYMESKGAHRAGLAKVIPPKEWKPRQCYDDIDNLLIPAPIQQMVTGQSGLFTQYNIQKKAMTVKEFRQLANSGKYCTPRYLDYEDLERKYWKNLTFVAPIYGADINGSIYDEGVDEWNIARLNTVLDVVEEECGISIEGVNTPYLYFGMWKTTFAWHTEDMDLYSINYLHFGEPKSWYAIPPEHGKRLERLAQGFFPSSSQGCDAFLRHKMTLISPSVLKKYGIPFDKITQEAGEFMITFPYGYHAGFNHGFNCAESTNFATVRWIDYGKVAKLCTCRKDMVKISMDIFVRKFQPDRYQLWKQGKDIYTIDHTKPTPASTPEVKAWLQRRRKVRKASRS
#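 material = GST-tagged GASC-1 (JMJD2C) catalytic fragment, aa 2-372 | amount = enzyme final amount 10 nM | medium = HEPES buffer, pH 7.5, plus ascorbate | also added = H3K9me3 peptide substrate, Fe(II), 2-oxoglutarate | dosing = single dose | times = 30 min demethylation and 1 h detection at room temperature | detection = LANCE TR-FRET | read-out basis = Fall in 671/618 emission ratio as inhibition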
# IDH1 mut inh: IDH1 R132H (human) inhibition; inhibition, % at 10 µM; actives 0.18% (n = 70,000); O75874; IDH1 R132H reductase, diaphorase/resazurin fluorescence, 60 min; in the data active = inhibition above about 34%; inconclusive = no clear call, values can overlap the other calls; inactive = below about 11%;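 also: 0% = DMSO and 100% = no enzyme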
# Pf Dd2 growth: inhibitors of Plasmodium falciparum Dd2 growth; activity change, % at 10 µM; P. falciparum Dd2 growth, SYBR Green, 72 h; hits give low values; actives 2.3% (n = 94,000); in the data active = activity change below about -80%; inconclusive = no clear call, values can overlap the other calls
# T cruzi growth-1: inhibitors of T. cruzi proliferation; inhibition, % at 8.34 µM; AID 624255; actives 5.9% (n = 77,000); T. cruzi beta-gal in NIH3T3, GalScreen luminescence, 90 h;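 active = mean inhibition above about 93%, with at least 55% of replicates each passing it, limit read from the data, passing the limit was not always enough; inconclusive = only one of those two conditions holds; inactive = neither condition holds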
# T cruzi growth-2: inhibitors of T. cruzi proliferation. shares compounds with T cruzi growth-1. T. cruzi beta-gal in NIH3T3, GalScreen luminescence, 90 h. inhibition, % at 8.35 µM. actives 72% (n = 5,600);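 active = mean replicate inhibition above about 95% and at least 55% of replicates individually reaching it, limit read from the data; inconclusive = only one of the two criteria is met; inactive = neither criterion is met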
# T cruzi growth-3: blocks T. cruzi growth in NIH3T3 host cells | shares compounds with T cruzi growth-1 | T. cruzi beta-gal in NIH3T3, GalScreen luminescence, 90 h | inhibition, % at 2.09 µM | actives 21% (n = 5,600) | AID 651740;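 active = mean inhibition above about 95%, with at least 55% of replicates also reaching it, limit read from the data; inconclusive = meets just one of the two conditions; inactive = meets neither condition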;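 also: plate controls were neutral control median for no effect and positive control median for full effect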
# NIH3T3 tox: kills mouse NIH/3T3 fibroblasts; shares compounds with T cruzi growth-1; NIH/3T3 viability, CellTiter-Glo ATP luminescence, 90 h; actives 14% (n = 5,600); AID 651742; cytotoxicity (signal decrease), % at 8.35 µM;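 active = mean signal decrease across replicates above about 35% based on untreated-well scatter, with enough replicates individually passing, limit read from the data; inconclusive = no rule stated though some were filed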;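 also: 0% = median of neutral control wells and 100% = median of positive control wells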
# 3T3 cytotox 2: NIH/3T3 (mouse) viability loss; shares compounds with T cruzi growth-1; NIH/3T3 viability, CellTiter-Glo ATP luminescence, 90 h; inhibition, % at 24.9 µM; actives 56% (n = 5,600);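 active = mean loss of cell viability signal at or above a set limit, and enough replicates individually reaching it; inconclusive = meets only the mean limit or only the replicate share; inactive = meets neither condition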;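 also: 0% = median of neutral control wells and 100% = median of positive control wells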
# Numbers without * were called inactive; ? = inconclusive; . = not tested or not shown. A selection: hits, their analogues and other compounds. The true share with any hit is near 5.8%.
SMILES,KDM4C inh,IDH1 mut inh,Pf Dd2 growth,T cruzi growth-1,T cruzi growth-2,T cruzi growth-3,NIH3T3 tox,3T3 cytotox 2
CC(C)NC(=O)Nc1cccc2c1O[C@H](CN(C)C(=O)Nc1ccc(C(F)(F)F)cc1)[C@@H](C)CN([C@H](C)CO)C2=O,-4,.,0,27,.,.,.,.
COc1ccc(S(=O)(=O)Nc2ccc3c(c2)C(=O)N([C@H](C)CO)C[C@H](C)[C@H](CN(C)Cc2ccc(-c4ccccc4)cc2)O3)cc1,-1,0,12,67,.,.,.,.
Cc1ccc(S(=O)(=O)Nc2ccc3c(c2)C(=O)N([C@H](C)CO)C[C@@H](C)[C@H](CN(C)S(=O)(=O)c2c(C)noc2C)OCCCC[C@@H](C)O3)cc1,0,-6,-47,?,112*,40,11,-16
COc1ccc2c3c([nH]c2c1)[C@H](CO)N(C(=O)Nc1c(C)noc1C)CC31CN(CC2CC2)C1,.,.,-9,.,.,.,.,.
C[C@@H]1CN([C@H](C)CO)S(=O)(=O)c2ccc(C#Cc3ccc(F)cc3)cc2O[C@@H]1CN(C)S(=O)(=O)c1ccc(F)cc1,1,0,-63,?,?,112*,12,71*
CCC(=O)Nc1ccc2c(c1)OC[C@@H](C)N(CCc1ccccc1)C[C@H](C)[C@@H](OC)CN(C)C2=O,1,0,-34,58,.,.,.,.
O=C(CSc1nccc(=O)[nH]1)N1CCc2ccccc21,.,0,.,.,.,.,.,.
COc1ccc(S(=O)(=O)Nc2ccc3c(c2)C(=O)N([C@@H](C)CO)C[C@@H](C)[C@@H](CN(C)S(=O)(=O)c2ccc(C)cc2)OCCCC[C@H](C)O3)cc1,0,3,-79,.,.,.,.,.
C/C=C/c1ccc2c(c1)O[C@H](CN(C)C(=O)Nc1cccc(F)c1)[C@H](C)CN([C@@H](C)CO)S2(=O)=O,-4,-5,31,93,.,.,.,.
C[C@H]1CN([C@@H](C)CO)S(=O)(=O)c2ccc(C#CCC3CCCC3)cc2O[C@@H]1CN(C)C,.,-1,-55,73,.,.,.,.
COc1ccc(CN(C)C[C@@H]2OCCCC[C@H](C)Oc3ccc(NC(=O)Nc4ccc(OC)cc4)cc3C(=O)N([C@H](C)CO)C[C@@H]2C)cc1,.,-1,-65,99*,104*,105*,17,104*
N#C[C@@H]1[C@@H](c2ccc(C3=CCCC3)cc2)[C@@H](CO)N1c1nc(-c2ccccc2)cs1,-3,.,6,108*,96*,40,6,13
COc1cccc(C#Cc2ccc3c(c2)[C@H]2[C@H](CCN2S(=O)(=O)c2ccccc2)[C@H](CO)N3)c1,0,.,-45,105*,108*,84,14,17
CCC(Sc1nnc(N)s1)C(=O)Nc1c(C)cccc1C (stereo not given),.,-1,.,.,.,.,.,.
O=C(C[C@H]1CC[C@@H]2[C@H](COC[C@@H](O)CN2Cc2cccc(C(F)(F)F)c2)O1)NCc1ccc(Cl)cc1,-1,.,-13,178*,109*,24,47*,56*
CO[C@@H]1CN(C)C(=O)c2ccc(NC(=O)Cc3ccccc3)cc2OC[C@@H](C)N(CCc2ccccc2)C[C@H]1C,0,0,-61,99*,100*,104*,-4,11
C[C@@H]1CCCCO[C@@H](CN(C)C(=O)Nc2cccc3ccccc23)[C@@H](C)CN([C@@H](C)CO)C(=O)c2cc(N(C)C)ccc2O1,-2,0,-76,57,.,.,.,.
CCCc1cn(CC[C@@H]2CC[C@H](NS(=O)(=O)c3ccc(-c4ccccc4)cc3)[C@@H](CO)O2)nn1,0,0,-76,-2,.,.,.,.
N#Cc1cccc(-c2ccc([C@@H]3[C@H]4CN(C(=O)Nc5ccccc5)CCCCN4[C@H]3CO)cc2)c1,0,.,18,102*,105*,28,17,42*
C[C@@H](O)C#Cc1ccc([C@H]2[C@@H](CO)N3CCCCN(C(=O)c4ccncc4)C[C@H]23)cc1,1,.,23,16,.,.,.,.
C[C@@H]1CN([C@@H](C)CO)C(=O)c2cc(NC(=O)CCC(F)(F)F)ccc2O[C@@H](C)CCCCO[C@H]1CN(C)C(=O)Nc1ccc(C(F)(F)F)cc1,-5,0,-31,105,.,.,.,.
O=C(Nc1ccccc1[N+](=O)[O-])c1cccc(S(=O)(=O)Nc2ccc(I)cc2)c1,.,0,.,.,.,.,.,.
CC(C)C#Cc1ccc2c(c1)O[C@@H](CN(C)Cc1ccccn1)[C@H](C)CN([C@@H](C)CO)S2(=O)=O,.,.,-66,?,108*,51,55*,95*
COc1ccc2c3c(n(C)c2c1)[C@@H](CO)N(Cc1ccccc1)CC31CN(S(=O)(=O)c2ccc(C)cc2)C1,.,.,-31,.,.,.,.,.
COc1ccc(S(=O)(=O)N(C)C[C@H]2Oc3ccc(NC(=O)Nc4ccc(C(F)(F)F)cc4)cc3C(=O)N([C@H](C)CO)C[C@H]2C)cc1,-3,0,-18,?,103*,25,42*,51*
SMILES,KDM4C inh,IDH1 mut inh,Pf Dd2 growth,T cruzi growth-1,T cruzi growth-2,T cruzi growth-3,NIH3T3 tox,3T3 cytotox 2
Cc1cc(Br)ccc1NC(=O)Cn1ccc([N+](=O)[O-])n1,.,0,.,.,.,.,.,.
C[C@H](CO)N1C[C@H](C)[C@H](CN(C)CC2CCCCC2)Oc2ccc(NC(=O)Cc3ccccc3)cc2C1=O,2,.,-3,46,.,.,.,.
CCCC#Cc1ccc([C@H]2[C@@H](CO)N3CCCCN(Cc4cccnc4)C[C@H]23)cc1,-1,.,-52,?,108*,92,29,102*
Cc1ccc(S(=O)(=O)Nc2ccc3c(c2)C(=O)N([C@@H](C)CO)C[C@@H](C)[C@H](CN(C)C(=O)Nc2ccc(F)cc2)OCCCC[C@@H](C)O3)cc1,0,1,-50,?,101*,82,9,24
C[C@@H]1CN([C@H](C)CO)C(=O)Cc2cc(NC(=O)c3ccncc3)ccc2O[C@H]1CN(C)Cc1ccc(Oc2ccccc2)cc1,0,0,-17,105*,109*,36,4,103*
Cc1ccc(-c2ccc3c(c2)O[C@@H](CN(C)Cc2ccc(F)cc2)[C@@H](C)CN([C@@H](C)CO)S3(=O)=O)cc1,0,0,-31,91,.,.,.,.
CCc1ccccc1NC(=O)Cn1nc([N+](=O)[O-])cc1C,.,0,.,.,.,.,.,.
COc1ccc(NC(=O)CNC(=O)c2ccccc2)cc1Cl,.,0,.,.,.,.,.,.
C[C@@H]1CN([C@H](C)CO)S(=O)(=O)c2ccc(C3=CCCCC3)cc2O[C@H]1CN(C)Cc1ccncc1,-1,.,-72,118*,94,99*,67*,104*
COc1ccccc1NC(=O)N1CCCCN2[C@H](CO)[C@@H](c3ccc(C#CC4CCCC4)cc3)[C@@H]2C1,-1,.,-15,102*,98*,68,26,105*
